Legend:
[1] = test system: Mus musculus; assay: In vivo inhibition of S1P1 receptor in mouse assessed as reduction of peripheral blood CD8+ cells at 1.25 mg/kg, ip after 24 hrs by flow cytometric analysis relative to control; assay type: functional; conditions: in the assay text read “CD4+ cells” for “CD8+ cells”, route intraperitoneal
In short: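 Compound given intraperitoneally at 1.25 mg/kg in 0.9% NaCl (0.2 mg/mL); blood taken retro-orbitally into EDTA after 24 h. Lymphocytes counted by flow cytometry after red-cell lysis and compared with untreated mice. Mean ± SEM, n ≥ 3 independent experiments; p < 0.05 versus control.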

[2] = test system: Mus musculus; assay: In vivo inhibition of S1P1 receptor in mouse assessed as peripheral blood WBC at 1.25 mg/kg, ip after 24 hrs by flow cytometric analysis (reference value: 8.94 +/- 0.59 10^6/ml); assay type: functional; conditions: route intraperitoneal
[3] = test system: Mus musculus; assay: In vivo inhibition of S1P1 receptor in mouse assessed as peripheral blood B cells at 1.25 mg/kg, ip after 24 hrs by flow cytometric analysis (reference value: 4.72 +/- 0.53 10^6/ml); assay type: functional; conditions: route intraperitoneal
[4] = test system: Mus musculus; assay: In vivo inhibition of S1P1 receptor in mouse assessed as peripheral blood CD8+ cells at 1.25 mg/kg, ip after 24 hrs by flow cytometric analysis (reference value: 0.48 +/- 0.05 10^6/ml); assay type: functional; conditions: route intraperitoneal
[5] = test system: Lung; assay: Drug uptake in wild type C57BL/6 mouse lung at 400 KBq/g, iv measured at 90 mins by PET/CT analysis; assay type: ADME, organism-based; conditions: in vivo, 1.5 h
In short: (§1)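 Male C57BL/6 wild-type mice, 13 weeks old, 21−26 g (n = 4), anaesthetised with isoflurane/O₂. 18F tracer given as a tail-vein bolus of 400 kBq/g in 100 μL, flushed with 100 μL saline. Dynamic list-mode PET was acquired, with CT-defined volumes of interest over the organs. Uptake was expressed as counts/mL in the VOI divided by total mouse counts ×100 (%ID/mL). Time-activity curves ran 0−90 min p.i.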

[6] = test system: Bone; assay: Drug uptake in wild type C57BL/6 mouse bone at 400 KBq/g, iv measured at 90 mins by PET/CT analysis; assay type: ADME, organism-based, Bone element; conditions: in vivo, 1.5 h; in short: as §1
[7] = Drug uptake in wild type C57BL/6 mouse myocardium at 400 KBq/g, iv measured at 10 mins by PET/CT analysis; assay type: ADME, organism-based; conditions: in vivo; in short: as §1
[8] = test system: Kidney; assay: Drug uptake in wild type C57BL/6 mouse kidney at 400 KBq/g, iv measured at 90 mins by PET/CT analysis; assay type: ADME, organism-based; conditions: in vivo, 1.5 h; in short: as §1
[9] = test system: Blood; assay: Drug uptake in wild type C57BL/6 mouse blood at 400 KBq/g, iv measured at 90 mins by PET analysis; assay type: ADME, organism-based; conditions: in vivo, 1.5 h; in short: as §1
[10] = test system: Lung; assay: Drug uptake in wild type C57BL/6 mouse lung at 400 KBq/g, iv measured at 20 mins by PET/CT analysis; assay type: ADME, organism-based; conditions: in vivo; in short: as §1
[11] = test system: Serum; assay: Metabolic stability in human serum assessed as retention time at 8.7 MBq at 37 degC after 90 mins by HPLC analysis; assay type: ADME, cell-free; conditions: 1.5 h
In short: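 Formulated 18F tracer (20 μL, 8.7 MBq) was added to 200 μL human serum and incubated at 37 °C. Samples were taken at 10, 30, 60 and 90 min and quenched in MeOH/CH₂Cl₂ 1:1. After centrifugation, supernatants were analysed by C18 radio-HPLC (10−90% CH₃CN/0.1% TFA gradient over 15 min, 1.0 mL/min, 254 nm).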

[12] = test system: Liver; assay: Drug uptake in wild type C57BL/6 mouse liver at 400 KBq/g, iv measured at 10 mins by PET/CT analysis; assay type: ADME, organism-based; conditions: in vivo; in short: as §1
[13] = test system: Mus musculus; assay: Drug uptake in wild type C57BL/6 mouse body parts at 400 KBq/g, iv measured at 90 mins by PET/CT analysis; assay type: ADME, organism-based; conditions: in vivo, 1.5 h; in short: as §1
[14] = test system: Spleen; assay: Drug uptake in wild type C57BL/6 mouse spleen at 400 KBq/g, iv measured at 30 mins by PET/CT analysis; assay type: ADME, organism-based; conditions: in vivo, 0.5 h; in short: as §1
[15] = test system: Spleen; assay: Drug uptake in wild type C57BL/6 mouse spleen at 400 KBq/g, iv measured at 10 mins by PET/CT analysis; assay type: ADME, organism-based; conditions: in vivo; in short: as §1
[16] = biological target: Sphingosine 1-phosphate receptor 1 (Homo sapiens) (UniProt P21453); assay: Agonist activity at human S1P1 receptor overexpressed in CHO cells assessed as p44/42 MAPK phosphorylation at 1 uM by Western blot analysis; assay type: cell-based; conditions: TDE = time-dependent effect
Sphingosine 1-phosphate receptor 1 (Homo sapiens), sequence (P21453 whole entry): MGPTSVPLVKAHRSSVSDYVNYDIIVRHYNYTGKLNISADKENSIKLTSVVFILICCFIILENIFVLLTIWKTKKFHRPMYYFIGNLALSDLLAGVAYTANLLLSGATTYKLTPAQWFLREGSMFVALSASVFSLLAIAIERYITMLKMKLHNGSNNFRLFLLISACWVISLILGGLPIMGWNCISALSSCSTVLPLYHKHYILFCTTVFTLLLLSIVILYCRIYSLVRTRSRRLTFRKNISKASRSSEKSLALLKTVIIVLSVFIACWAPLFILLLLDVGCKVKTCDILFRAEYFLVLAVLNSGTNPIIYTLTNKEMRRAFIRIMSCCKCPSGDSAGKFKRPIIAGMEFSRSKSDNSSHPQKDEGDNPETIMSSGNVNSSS
In short: (§2)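 Stably transfected CHO cells overexpressing human S1P1 or S1P3 receptor, serum-starved overnight, then stimulated with test compounds alongside S1P in the same experiment for the indicated times. Cells lysed and lysates resolved on 12% SDS-PAGE gels for Western blot read-out.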

[17] = biological target: Sphingosine 1-phosphate receptor 3 (Homo sapiens) (UniProt Q99500); assay: Agonist activity at human S1P3 receptor overexpressed in CHO cells assessed as p44/42 MAPK phosphorylation at 1 uM by Western blot analysis; assay type: cell-based; conditions: TDE = time-dependent effect; in short: as §2
Sphingosine 1-phosphate receptor 3 (Homo sapiens), sequence (Q99500 whole entry): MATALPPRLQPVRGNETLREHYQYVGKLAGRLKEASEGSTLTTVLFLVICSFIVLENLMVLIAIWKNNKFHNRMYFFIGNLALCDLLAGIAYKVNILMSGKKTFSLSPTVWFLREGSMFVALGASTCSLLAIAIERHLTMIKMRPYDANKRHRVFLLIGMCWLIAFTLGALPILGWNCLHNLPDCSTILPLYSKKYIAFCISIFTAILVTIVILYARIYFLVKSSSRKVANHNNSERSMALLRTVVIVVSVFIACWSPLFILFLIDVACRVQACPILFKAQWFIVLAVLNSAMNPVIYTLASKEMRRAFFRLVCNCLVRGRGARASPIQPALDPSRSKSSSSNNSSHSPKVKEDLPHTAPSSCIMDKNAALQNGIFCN

[18] = test system: Mus musculus; assay: In vivo inhibition of S1P1 receptor in mouse assessed as reduction of peripheral blood CD4+ cells at 1.25 mg/kg, ip after 24 hrs by flow cytometric analysis relative to control

Drug uptake [5]	Drug uptake [6]	Drug uptake [7]	Drug uptake [8]	Drug uptake [9]	Drug uptake [10]	Drug uptake [12]	Drug uptake [13]	SMILES	inhibition in vivo at 1.25 mg/kg [1]	Activity [2]	Activity [3]	Activity [4]	Activity [16]	Activity [17]	other results
–	–	–	–	–	–	–	–	NC(CO)(CO)CCc1ccc(CCCCCCF)cc1	59%	4.91 ×10⁶ /ml	2.23 ×10⁶ /ml	0.25 ×10⁶ /ml	–	–	–
4.8 %ID/ml	Not Active	8.6 %ID/ml	20 %ID/ml	4 %ID/ml	6.4 %ID/ml	25 %ID/ml	Not Active	NC(CO)(CO)CCc1ccc(CCCCCCCC[18F])cc1	–	–	–	–	–	–	Retention_time [11]: 11.15 min; Drug uptake [14]: 7.8 %ID/ml
4 %ID/ml	Not Active	8 %ID/ml	20 %ID/ml	4 %ID/ml	5 %ID/ml	25 %ID/ml	Not Active	NC(CO)(CO)CCc1ccc(CCCCCC[18F])cc1	–	–	–	–	–	–	Drug uptake [15]: 7 %ID/ml
–	–	–	–	–	–	–	–	NC(CO)(CO)CCc1ccc(CCCCCCCCF)cc1	95%	3.04 ×10⁶ /ml	1.03 ×10⁶ /ml	0.03 ×10⁶ /ml	–	–	–
–	–	–	–	–	–	–	–	CCCCCCCCCCCCC/C=C/[C@@H](O)[C@@H](N)COP(=O)(O)O	–	–	–	–	tde	tde	–
–	–	–	–	–	–	–	–	NC(CO)(CCc1ccc(CCCCCCCCF)cc1)COP(=O)(O)O (stereo not given)	–	3.93 ×10⁶ /ml	1.05 ×10⁶ /ml	0.14 ×10⁶ /ml	tde	tde	inhibition in vivo at 1.25 mg/kg [18]: 89%

From ChEMBL document CHEMBL3421528, “Synthesis and evaluation of fluorinated fingolimod (FTY720) analogues for sphingosine-1-phosphate receptor molecular imaging by positron emission tomography” (J Med Chem, 2015)
